For data set [1], the system named is Oryctolagus cuniculus. Put plainly: 100 mg/kg of [14C]- radiolabeled compound was orally (gavage) injected in rabbit kidney, and radioactivity content in feces was estimated. In kind it is ADME, organism-based. The settings on record: in vivo, po. In outline:
(§1)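 Rabbit given 100 mg/kg [14C]-labelled drug by gavage, 204.6 dpm/μg, in water/0.1 N HCl at 6.66 mg/mL. Rabbit 1 was killed at 2 h and liver, lung, kidney and blood taken; tissue values are μg equivalents/g and tissue:plasma ratio. Rabbit 3 was kept for urine (0-24, 24-48, 48-72 h) and feces (0-48 h), expressed as % of dose.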

For data set [2], the system named is Oryctolagus cuniculus. Put plainly: 100 mg/kg of [14C]- radiolabeled compound was orally (gavage) injected in rabbit 1 lung, and radioactivity content in feces was estimated at. In kind it is ADME, organism-based. Conditions: in vivo, po. The method in brief: as §1
The test system of data set [3] is Oryctolagus cuniculus. The data set can be described thus: Radioactivity measurements were performed following oral administration of the 100 mg/kg in rabbit 5 after 2 hr brain. Type of data set: ADME, organism-based. The settings on record: in vivo. Further details: dose 100 mg/kg, route oral. In outline:
(§2)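 Male rabbits (900-1060 g) received [14C]-labelled parent amide, 100 mg/kg (251.7 dpm/μg, pH about 4.5), by gavage. At 2 or 6 h they were killed by air injection into the ear vein. Blood was drawn by cardiac puncture; brain and lung were homogenized in water (1 g = 10 mL). Radioactivity is expressed as μg equivalents of parent per g or mL.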

In data set [4] the test system is Oryctolagus cuniculus. The data set can be described thus: Radioactivity measurements were performed following oral administration of the 100 mg/kg in rabbit 5 after 2 hr in plasma. Type of data set: ADME, organism-based. Details: dose 100 mg/kg, route oral. The settings on record: in vivo. In outline:
as §2

Data set [5] relates to Oryctolagus cuniculus. Put plainly: Radioactivity measurements were performed following oral administration of the 100 mg/kg in rabbit 6 after 2 hr in plasma. Type of data set: ADME, organism-based. Details: dose 100 mg/kg, route oral. The settings on record: in vivo. The method in brief:
as §2

In data set [6] the test system is Oryctolagus cuniculus. The data set can be described thus: Evaluation of formation of 3-Methyl-thiazolidin-2-ylideneamine from the radiolabeled compound, orally administered, from rabbit 1,2 lung was analyzed by Gas-liquid chromatographic analysis. Type of data set: ADME, organism-based. Conditions: in vivo, po. The method in brief:
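Rabbit 1 was given [14C]-labelled parent amide, 100 mg/kg (204.6 dpm/μg), orally by gavage and killed 2 h later. Urine (0-2 h), blood, liver, lung and kidney were collected. Samples were extracted, trimethylsilylated with BSA/pyridine at 70 °C for 12-16 h, and run by GLC on 3% OV-210 at 95 °C against the internal standard 3-ethyl-2-thiazolidinimine. Output is % of radioactivity present as the metabolite, mean of two determinations.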

Data set [7] has as its system Oryctolagus cuniculus. Put plainly: Evaluation of formation of 3-Methyl-thiazolidin-2-ylideneamine from the radiolabeled compound, orally administered, from rabbit 2,4 lung was analyzed by Gas-liquid chromatographic analysis. In kind it is ADME, organism-based. Conditions: in vivo, po. The method in brief:
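Rabbit 2 was gavaged twice with [14C]-labelled parent amide, 100 mg/kg each dose (204.6 dpm/μg), 2 h apart, and killed 2 h after the second dose. Urine (0-4 h), blood, liver, lung and kidney were taken. The metabolite was measured by GLC of trimethylsilyl derivatives (3% OV-210, 95 °C, internal standard 3-ethyl-2-thiazolidinimine). Values are % of radioactivity as metabolite, mean of two determinations.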

For data set [8], the system named is Oryctolagus cuniculus. Put plainly: Evaluation of formation of 3-Methyl-thiazolidin-2-ylideneamine from the radiolabeled compound, orally administered, from rabbit 3 urine was analyzed at 0-2 hr by Gas-liquid chromatographic analysis. Conditions: in vivo, po, in the assay text read “0-24 hr” for “0-2 hr”. Type of data set: ADME, organism-based. The method in brief: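 Rabbits 3 (single 100 mg/kg) and 4 (two 100 mg/kg doses 2 h apart) were gavaged with [14C]-labelled parent amide (204.6 dpm/μg). They were not killed; urine was collected 0-24 h. The metabolite was quantified by GLC of trimethylsilylated extracts against an internal-standard peak-height-ratio curve. Results are given as % of urinary radioactivity or % of administered dose, mean of two determinations.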

The target of data set [9] is Indolethylamine N-methyltransferase (Homo sapiens) (UniProt O95050). Put plainly: In vitro evaluation of Indoleethylamine-N-methyltransferase in human lung preparations for ability to inhibit conversion of N-methyltryptamine (NMT) to N,N-dimethyltryptamine (DMT) at dose 25 ug/mL. Type of data set: tissue-based. The method in brief: (§3)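 Human lung INMT was taken from the 50000g supernatant, cut with 40-60% ammonium sulfate, dialysed and purified on Sephadex G-150. The reaction contained 0.007 M N-methyltryptamine stock, S-[methyl-14C]adenosylmethionine and potassium phosphate, pH 7.9, in 0.105 mL, run 90 min at 37 °C. It was stopped with borate at pH 10. [14C]DMT was extracted into isoamyl alcohol and counted by scintillation.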
Sequence of Indolethylamine N-methyltransferase (Homo sapiens) (O95050 whole entry): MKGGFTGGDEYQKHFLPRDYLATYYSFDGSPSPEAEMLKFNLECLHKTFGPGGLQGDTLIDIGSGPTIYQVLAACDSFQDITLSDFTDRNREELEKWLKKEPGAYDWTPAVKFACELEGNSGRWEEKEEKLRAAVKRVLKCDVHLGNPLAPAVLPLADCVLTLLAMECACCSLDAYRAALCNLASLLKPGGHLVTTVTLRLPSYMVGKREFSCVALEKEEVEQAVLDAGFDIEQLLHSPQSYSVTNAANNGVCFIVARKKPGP

Data set [10] shares this target. The data set can be described thus: In vitro evaluation of Indoleethylamine-N-methyltransferase in human lung preparations for the ability to inhibit conversion of N-methyltryptamine (NMT) to N,N-dimethyltryptamine (DMT) at dose 2.5 ug/mL. Type of data set: tissue-based. The method in brief:
as §3

Data set [11] is described as follows: Dose that causes approximately 50% lethality in mice, when given perorally. Conditions: mouse, in vivo, po. Type of data set: ADME, organism-based. The method in brief: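 Mice in groups of one to three were dosed orally. Deaths were scored on day 7 after dosing, and the LD50 was obtained by graphical interpolation.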
Data set [12] is described as follows: Dose that causes approximately 50% lethality in mice, when given intraperitoneally; Value ranges from 1000-1500. Type of data set: ADME, organism-based. Conditions: mouse, in vivo, ip.
Data set [13] relates to Indolethylamine N-methyltransferase (Oryctolagus cuniculus). The data set can be described thus: Compound tested for inhibitory activity against rabbit lung Indoleethylamine-N-methyltransferase at oral dose 25 mg/kg.
Data set [14] shares this test system. Put plainly: In vivo evaluation of specific activity against rabbit lung Indoleethylamine-N-methyltransferase at oral dose of 25 mg/kg.
Data set [15] relates to Oryctolagus cuniculus. Put plainly: 200 mg/kg of [14C]- radiolabeled compound was orally administered in rabbit4, and radioactivity content in urine was estimated at. Conditions: rabbit, in vivo, po.
Data set [16] relates to Indolethylamine N-methyltransferase (Oryctolagus cuniculus). Put plainly: Compound tested for inhibitory activity against rabbit lung Indoleethylamine-N-methyltransferase at 5 mg/kg intravenously*p< 0.05.
Data set [17] deals with Oryctolagus cuniculus. The data set can be described thus: 100 mg/kg of [14C]- radiolabeled compound was orally (gavage) administered in rabbit 1, and radioactivity content in lung was estimated. The settings on record: in vivo, po.
In data set [18] the test system is Oryctolagus cuniculus. Put plainly: 100 mg/kg of [14C]- radiolabeled compound was orally administered in rabbit1, and radioactivity content in urine was estimated at 0-2 hr. The settings on record: rabbit, in vivo, po.
For data set [19], the system named is Oryctolagus cuniculus. Put plainly: 100 mg/kg of [14C]- radiolabeled compound was orally administered in rabbit3, and radioactivity content in feces was estimated at 0-48 hr. The settings on record: rabbit, in vivo, po.
The subject of data set [20] is Oryctolagus cuniculus. Put plainly: 200 mg/kg of [14C]- radiolabeled compound was orally administered in rabbit4, and radioactivity content in urine was estimated at 24-48 h. Conditions: rabbit, in vivo, po.
In data set [21] the test system is Oryctolagus cuniculus. Put plainly: 200 mg/kg of [14C]- radiolabeled compound was orally administered in rabbit4, and radioactivity content in urine was estimated at 48-72 h. Conditions: rabbit, in vivo, po.
Data set [22] has as its system Oryctolagus cuniculus. The data set can be described thus: 200 mg/kg of [14C]- radiolabeled compound was orally administered in rabbit4, and radioactivity content in urine was estimated at total hours. The settings on record: rabbit, in vivo, po.
Data set [23] relates to Oryctolagus cuniculus. The data set can be described thus: 100 mg/kg of [14C]- radiolabeled compound was orally (gavage) administered in rabbit3, and radioactivity content in urine was estimated at 48-72 h. Conditions: rabbit, in vivo, po.

Results on one compound are retold here after ChEMBL document CHEMBL1121475, “Inhibitors of indoleethylamine N-methyltransferase. Derivatives of 3-methyl-2-thiazolidinimine. In vitro, in vivo, and metabolic studies” (J Med Chem, 1980).

What is called inhibition is the change of the read-out against control, counted positive when it falls. A low value points to little suppression. The term LD50 denotes the dose expected to kill half of the subjects tested. On to `CN1CCS/C1=N\C(=O)CCC(=O)/N=C1/SCCN1C`, for which the Tissue concentration with Oryctolagus cuniculus [1] is 211 µg/g. In addition, the Tissue to plasma ratio in the data set with Oryctolagus cuniculus [2] was 1.5. Besides, the figures for the Radioactivity level in the data set on Oryctolagus cuniculus [3], in the data set with Oryctolagus cuniculus [4] and with Oryctolagus cuniculus [5] were 17.8 µg/g, 14.2 µg/mL and 21.1 µg/mL, respectively. Also, the Radioactivity in the data set with Oryctolagus cuniculus [6] is listed as 92.9%; with Oryctolagus cuniculus [7], 75.4%; in the data set with Oryctolagus cuniculus [8] it was 51.3%. Moreover, the inhibition in data set [9] stood at 12%; in data set [10], 74%; in data set [13] it was 76.1%; in data set [16], 64%. The results for the LD50 in data set [11] and in [12] were 1460 mg/kg and 1000 mg/kg, respectively. The compound also gave a Specific activity in data set [14] of 14100 dpm. Besides, the Administered dose in the data set on Oryctolagus cuniculus [15] is 87.1%; in the data set on Oryctolagus cuniculus [18] it was 48.8%; in the data set with Oryctolagus cuniculus [19], 3.8%; in the data set with Oryctolagus cuniculus [20] it was 0.8%; with Oryctolagus cuniculus [21] it was 0.1%; in the data set with Oryctolagus cuniculus [22] it was 88%. Besides, the Administered dose with Oryctolagus cuniculus [23] is given as 0.2%. Besides, the Radioactivity concentration with Oryctolagus cuniculus [17] is 36.3 µg/g.
